High-throughput results as filed in PubChem.
Compounds with a hit are over-represented: about 8.4% of the library has one in this group of screens.
Ecoli tolC = growth inhibitors of E. coli tolC mutant, primary screen, strain BW25113 ΔtolC::kan, 384-well; OD615; growth inhibition, % at 10 µM (by protocol); 65,000 tested, 2.2% active; AID 573, 2007;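 active = growth inhibition at or above a cutoff equal to the mean over every tested compound plus 3 SD, cut at about 60% in these data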;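 note: growth measured after 20 h incubation at 37 °C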
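signal = optical density read at 615 nm | test system = E. coli ΔtolC::kan strain BW25113 | timing = 20 h compound exposure of bacteria at 37 °C | buffer or medium = LB medium plus 50 µg/mL kanamycin | compound dosing = 10 µM final, single dose | evaluation = % inhibition of E. coli growth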
PostGolgi ctrl = growth inhibition of yeast control strain, primary screen, counter-screen for post-Golgi transport modulator project | inhibition, % at 10 µM | 98,000 tested, 5% active | efflux-deficient yeast background strain, growth absorbance A615, 16 h
Cav3 T inh = Cav3.2 calcium influx blockers – cell-based, Fluo-4 calcium fluorescence, FDSS, MLSMR library, primary screen; Cav3.2-expressing cells; active compounds read low; B-score at 10 µM; 100,000 tested, 4% active; AID 449739, 2010;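 active = single-dose well whose peak fluorescence ratio is a statistical outlier from its plate by either plate-standardised score or position-corrected B-score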
Target sequence (O95180 whole entry, looked up): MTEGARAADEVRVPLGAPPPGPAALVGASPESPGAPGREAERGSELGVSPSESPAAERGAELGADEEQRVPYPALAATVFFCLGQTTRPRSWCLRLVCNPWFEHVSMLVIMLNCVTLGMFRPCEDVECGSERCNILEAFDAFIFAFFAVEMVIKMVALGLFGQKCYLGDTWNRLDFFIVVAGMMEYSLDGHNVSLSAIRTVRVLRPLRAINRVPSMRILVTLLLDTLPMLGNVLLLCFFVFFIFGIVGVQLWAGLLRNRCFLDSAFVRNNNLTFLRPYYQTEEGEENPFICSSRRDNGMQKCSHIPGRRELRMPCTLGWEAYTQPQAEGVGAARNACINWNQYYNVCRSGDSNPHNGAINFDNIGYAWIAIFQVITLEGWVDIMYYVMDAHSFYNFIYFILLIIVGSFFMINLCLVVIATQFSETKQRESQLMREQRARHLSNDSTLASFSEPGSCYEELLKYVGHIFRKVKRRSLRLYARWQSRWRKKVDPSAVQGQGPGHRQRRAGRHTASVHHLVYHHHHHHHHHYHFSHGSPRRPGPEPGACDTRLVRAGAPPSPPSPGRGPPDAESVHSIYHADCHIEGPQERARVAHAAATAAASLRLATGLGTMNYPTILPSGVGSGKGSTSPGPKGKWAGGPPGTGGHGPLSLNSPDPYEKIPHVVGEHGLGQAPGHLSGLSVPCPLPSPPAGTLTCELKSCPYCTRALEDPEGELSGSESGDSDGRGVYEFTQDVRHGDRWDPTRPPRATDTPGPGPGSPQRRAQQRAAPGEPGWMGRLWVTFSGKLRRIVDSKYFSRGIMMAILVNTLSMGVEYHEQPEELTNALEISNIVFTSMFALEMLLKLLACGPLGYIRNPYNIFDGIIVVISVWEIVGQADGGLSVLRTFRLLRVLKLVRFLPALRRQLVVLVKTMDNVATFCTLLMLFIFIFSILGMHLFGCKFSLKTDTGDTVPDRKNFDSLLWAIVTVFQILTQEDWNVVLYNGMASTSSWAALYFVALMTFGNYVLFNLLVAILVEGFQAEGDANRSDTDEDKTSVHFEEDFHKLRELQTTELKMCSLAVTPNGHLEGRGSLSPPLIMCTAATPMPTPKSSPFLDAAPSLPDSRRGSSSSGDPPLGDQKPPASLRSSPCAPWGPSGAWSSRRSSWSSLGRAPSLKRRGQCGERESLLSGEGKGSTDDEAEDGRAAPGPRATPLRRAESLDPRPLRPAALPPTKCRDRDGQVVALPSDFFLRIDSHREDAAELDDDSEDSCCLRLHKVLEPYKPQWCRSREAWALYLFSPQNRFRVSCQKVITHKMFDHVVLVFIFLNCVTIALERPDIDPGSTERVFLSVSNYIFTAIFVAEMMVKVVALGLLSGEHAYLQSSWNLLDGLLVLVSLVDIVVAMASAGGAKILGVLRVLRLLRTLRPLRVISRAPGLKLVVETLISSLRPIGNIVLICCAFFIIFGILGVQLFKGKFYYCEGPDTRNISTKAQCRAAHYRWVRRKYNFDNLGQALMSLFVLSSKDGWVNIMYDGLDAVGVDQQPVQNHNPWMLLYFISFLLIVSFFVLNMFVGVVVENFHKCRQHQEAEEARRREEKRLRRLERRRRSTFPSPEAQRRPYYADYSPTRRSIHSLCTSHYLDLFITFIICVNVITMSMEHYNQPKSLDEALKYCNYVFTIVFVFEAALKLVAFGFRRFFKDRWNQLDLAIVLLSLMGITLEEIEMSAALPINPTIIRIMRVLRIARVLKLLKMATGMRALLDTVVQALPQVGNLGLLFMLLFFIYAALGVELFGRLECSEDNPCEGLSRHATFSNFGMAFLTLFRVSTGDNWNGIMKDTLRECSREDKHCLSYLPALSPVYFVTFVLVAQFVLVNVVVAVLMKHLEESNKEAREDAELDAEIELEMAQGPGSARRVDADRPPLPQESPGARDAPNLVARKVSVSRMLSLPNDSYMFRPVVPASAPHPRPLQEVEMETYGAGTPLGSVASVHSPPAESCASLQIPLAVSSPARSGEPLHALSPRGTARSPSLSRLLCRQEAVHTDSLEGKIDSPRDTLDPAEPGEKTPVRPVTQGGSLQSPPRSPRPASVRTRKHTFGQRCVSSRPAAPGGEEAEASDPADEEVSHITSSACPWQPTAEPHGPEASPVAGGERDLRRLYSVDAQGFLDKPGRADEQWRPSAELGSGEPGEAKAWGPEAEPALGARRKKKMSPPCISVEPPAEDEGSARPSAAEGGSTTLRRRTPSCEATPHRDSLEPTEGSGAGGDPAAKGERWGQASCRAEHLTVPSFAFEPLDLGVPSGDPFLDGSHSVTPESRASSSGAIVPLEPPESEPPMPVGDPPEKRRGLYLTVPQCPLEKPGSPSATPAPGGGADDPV
Ecoli WT expand = growth inhibitors of wild-type E. coli, primary screen, strain BW25113, expanded library, OD600. OD600 absorbance. growth inhibition, % at 100 µM. 98,000 tested, 0.15% active. AID 710, 2007;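 active = growth inhibition above about 50% at one test dose, limit read from the data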;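 note: growth measured after 20 h incubation at 37 °C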
PostGolgi yeast = phenotypic screen on post-Golgi transport, primary screen; post-Golgi transport phenotypic cell assay; inhibition, % at 10 µM; 98,000 tested, 0.9% active; AID 739, 2007;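 note: yeast cells grown in 1536-well plates; yeast grown about 18 h at 30C before absorbance read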
Hits are given with their value. Cut-off read from the data, not from the text of the source, unless noted: active = inhibition above about 30%; inactive = the rest.

Screening Cc1nn(-c2ccccc2C(=O)O)c(=O)c2ccccc12 returned Ecoli tolC inactive, PostGolgi ctrl inactive, Cav3 T inh inactive, Ecoli WT expand inactive and PostGolgi yeast inactive.
`Cc1ccccc1NC(=S)NCc1ccc2c(c1)OCO2` gave PostGolgi ctrl 38, Ecoli WT expand inactive and PostGolgi yeast inactive.
Screening CC(=O)N(CCC(c1ccccc1)c1ccco1)Cc1cccs1 (configuration not stated) returned PostGolgi ctrl inactive, Cav3 T inh -7.4, Ecoli WT expand inactive and PostGolgi yeast inactive.
`CCC(=O)Nc1nnc(C(C)(C)C)s1` gave PostGolgi ctrl inactive, Cav3 T inh inactive, Ecoli WT expand inactive and PostGolgi yeast inactive.
Screening O=P(CCCCCCCCCP(=O)(c1ccccc1)c1ccccc1)(c1ccccc1)c1ccccc1 returned PostGolgi ctrl inactive, Cav3 T inh -9.6, Ecoli WT expand inactive and PostGolgi yeast inactive.
For COc1ccnc(NCc2cccnc2)c1C#N the results were PostGolgi ctrl inactive, Cav3 T inh inactive, Ecoli WT expand inactive and PostGolgi yeast inactive.
Screening N#Cc1cc2sc3nnc(-c4ccncc4)n3c2cc1C#N returned Ecoli tolC inactive, PostGolgi ctrl 37, Cav3 T inh inactive, Ecoli WT expand inactive and PostGolgi yeast inactive.
For CC1CN(CCCCOc2ccc(C(C)C)cc2)CC(C)O1 (configuration not stated) the results were PostGolgi ctrl 53, Cav3 T inh inactive, Ecoli WT expand inactive and PostGolgi yeast 97.
For O=c1cc(-c2c(F)c(F)c(F)c(F)c2F)oc2ccccc12 the results were PostGolgi ctrl inactive, Cav3 T inh inactive, Ecoli WT expand inactive and PostGolgi yeast inactive.
`N#CCCN(C1CCCCC1)S(=O)(=O)CCOc1ccccc1` gave Ecoli tolC inactive, PostGolgi ctrl inactive, Cav3 T inh inactive, Ecoli WT expand inactive and PostGolgi yeast inactive.
Screening CC1(C)Cc2ccccc2-c2nnc(-c3ccccn3)n21 returned Ecoli tolC inactive, PostGolgi ctrl inactive, Cav3 T inh inactive, Ecoli WT expand inactive and PostGolgi yeast inactive.
COc1ccc(OCc2nnc(SCC(=O)N3CCCc4ccccc43)n2-c2ccc(C)cc2)cc1 was read as PostGolgi ctrl inactive, Cav3 T inh -8.2, Ecoli WT expand inactive and PostGolgi yeast inactive.
Screening COc1ccc(CCNC(=O)NC23CC4CC(CC(C4)C2)C3)cc1 returned PostGolgi ctrl inactive, Cav3 T inh inactive, Ecoli WT expand inactive and PostGolgi yeast inactive.
Screening Cc1ccccc1SCC(=O)Nc1cccc(C#N)c1 returned PostGolgi ctrl inactive, Cav3 T inh inactive, Ecoli WT expand inactive and PostGolgi yeast inactive.
For Cc1ccc2ccc(S(=O)(=O)n3nc(C)cc3C)cc2c1 the results were Ecoli tolC 78, PostGolgi ctrl inactive, Cav3 T inh inactive, Ecoli WT expand inactive and PostGolgi yeast inactive.
`CSc1ccc(S(=O)(=O)Nc2ccc3c4c(cccc24)CC3)cc1` gave PostGolgi ctrl 66, Cav3 T inh inactive, Ecoli WT expand inactive and PostGolgi yeast inactive.
Screening C=CCC(COCc1ccccc1)NS(=O)(=O)c1ccccc1Br (configuration not stated) returned Cav3 T inh inactive.
Screening CC(C)Cn1c(N)c(C(=O)COC(=O)c2cc(-c3ccccc3)nc3ccccc23)c(=O)n(C)c1=O returned Cav3 T inh inactive.
Screening Cc1ccc2cc(C#N)c(N3CCCN(C(=O)C4CCCO4)CC3)nc2c1C (configuration not stated) returned Ecoli tolC inactive, PostGolgi ctrl inactive, Cav3 T inh inactive, Ecoli WT expand inactive and PostGolgi yeast inactive.
`O=C(CCc1nc(-c2ccccc2F)no1)Nc1ccc(Oc2ccccc2)cc1` gave Ecoli tolC 81.2, PostGolgi ctrl 34.5, Cav3 T inh inactive, Ecoli WT expand inactive and PostGolgi yeast inactive.
CCCSc1nnc(NC(=O)c2nc(SC)ncc2Cl)s1 was read as PostGolgi ctrl 35, Cav3 T inh inactive, Ecoli WT expand inactive and PostGolgi yeast inactive.
`CCN(CCNC(=O)C1CCN(S(=O)(=O)c2cccc3cccnc23)CC1)c1ccccc1` gave Ecoli tolC inactive, PostGolgi ctrl inactive, Cav3 T inh inactive, Ecoli WT expand inactive and PostGolgi yeast inactive.
`COC(=O)c1ccc(C2C(C(C)=O)=C(C)Nc3ncnn32)cc1` (configuration not stated) gave Ecoli tolC inactive, PostGolgi ctrl inactive, Cav3 T inh inactive, Ecoli WT expand inactive and PostGolgi yeast inactive.
`Cc1ccc2c(c1)cc(CN(Cc1ccccc1)C(=O)N(C)C)c1nnnn12` gave Ecoli tolC inactive.
`COc1ccc(NC(=O)c2cc(C)on2)cc1OC` gave Ecoli tolC inactive, PostGolgi ctrl inactive, Cav3 T inh inactive, Ecoli WT expand inactive and PostGolgi yeast inactive.
For Cc1ccc(S(=O)(=O)Nc2cccc3ncccc23)s1 the results were Ecoli tolC 100, PostGolgi ctrl 36, Cav3 T inh inactive, Ecoli WT expand inactive and PostGolgi yeast inactive.
Screening Cc1nn(-c2ccccc2)c(C)c1C(=O)OCC(=O)c1c(N)n(CC(C)C)c(=O)n(C)c1=O returned Ecoli tolC inactive, PostGolgi ctrl inactive, Cav3 T inh -3.8, Ecoli WT expand inactive and PostGolgi yeast inactive.
`CC(C)NC(=O)CSc1nc(Cc2cccs2)nc2ccccc12` gave PostGolgi ctrl inactive, Cav3 T inh inactive, Ecoli WT expand inactive and PostGolgi yeast inactive.
`c1ccc(-c2oc3ncnc(NCCN4CCOCC4)c3c2-c2ccccc2)cc1` gave Ecoli tolC 65, PostGolgi ctrl 92, Cav3 T inh inactive, Ecoli WT expand inactive and PostGolgi yeast inactive.
COc1ccccc1-c1cc(C(=O)N/N=C/C=C/c2ccccc2[N+](=O)[O-])c2ccccc2n1 was read as PostGolgi ctrl inactive, Cav3 T inh -4.1, Ecoli WT expand inactive and PostGolgi yeast inactive.
Cc1ccc(CSCCNC(=O)CCSc2ccccc2)cc1 was read as PostGolgi ctrl inactive, Cav3 T inh inactive, Ecoli WT expand inactive and PostGolgi yeast inactive.
For CC(C)Sc1oc(-c2ccco2)nc1S(=O)(=O)c1ccc(F)cc1 the results were Ecoli tolC inactive, PostGolgi ctrl inactive, Cav3 T inh -5.3, Ecoli WT expand inactive and PostGolgi yeast inactive.
For CCOc1ccc2[nH]c(=O)c(CN(CCOC)C(=O)N3CCOCC3)cc2c1 the results were Ecoli tolC inactive, PostGolgi ctrl inactive, Cav3 T inh inactive, Ecoli WT expand inactive and PostGolgi yeast inactive.
For Cc1cccc(N(C)C(=O)c2cc3cc4ccc(C)cc4nc3o2)c1 the results were Ecoli tolC 96, PostGolgi ctrl inactive, Cav3 T inh -5.1, Ecoli WT expand inactive and PostGolgi yeast inactive.
`CCOc1ccc(OCC)c(NC(=O)CN2CCN(c3cccc(C)c3)C(C)C2)c1` (configuration not stated) gave Ecoli tolC inactive, PostGolgi ctrl 30, Cav3 T inh inactive, Ecoli WT expand inactive and PostGolgi yeast inactive.
